Tests used:
[1] = biological target: T1, Diacylglycerol O-acyltransferase 1 (Homo sapiens, UniProt O75907); test: Inhibition of human DGAT1
T1 sequence (O75907 whole entry): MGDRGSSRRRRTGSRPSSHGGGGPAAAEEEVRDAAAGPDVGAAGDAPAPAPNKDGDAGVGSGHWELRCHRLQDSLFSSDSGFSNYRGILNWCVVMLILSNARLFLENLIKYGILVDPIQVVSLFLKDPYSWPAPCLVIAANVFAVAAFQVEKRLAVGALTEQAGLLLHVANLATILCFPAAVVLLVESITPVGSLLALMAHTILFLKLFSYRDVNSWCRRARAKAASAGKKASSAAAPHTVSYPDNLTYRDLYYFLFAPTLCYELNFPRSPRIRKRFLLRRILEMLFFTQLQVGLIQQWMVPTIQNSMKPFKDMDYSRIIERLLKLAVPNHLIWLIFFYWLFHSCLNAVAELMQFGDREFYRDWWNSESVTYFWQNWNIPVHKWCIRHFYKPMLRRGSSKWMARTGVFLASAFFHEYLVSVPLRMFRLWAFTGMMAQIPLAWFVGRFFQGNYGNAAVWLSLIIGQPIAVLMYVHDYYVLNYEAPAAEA

[2] = biological target: T2, Diacylglycerol O-acyltransferase 1 (Mus musculus, UniProt Q9Z2A7); test: Inhibition of mouse DGAT1
T2 sequence (Q9Z2A7 whole entry): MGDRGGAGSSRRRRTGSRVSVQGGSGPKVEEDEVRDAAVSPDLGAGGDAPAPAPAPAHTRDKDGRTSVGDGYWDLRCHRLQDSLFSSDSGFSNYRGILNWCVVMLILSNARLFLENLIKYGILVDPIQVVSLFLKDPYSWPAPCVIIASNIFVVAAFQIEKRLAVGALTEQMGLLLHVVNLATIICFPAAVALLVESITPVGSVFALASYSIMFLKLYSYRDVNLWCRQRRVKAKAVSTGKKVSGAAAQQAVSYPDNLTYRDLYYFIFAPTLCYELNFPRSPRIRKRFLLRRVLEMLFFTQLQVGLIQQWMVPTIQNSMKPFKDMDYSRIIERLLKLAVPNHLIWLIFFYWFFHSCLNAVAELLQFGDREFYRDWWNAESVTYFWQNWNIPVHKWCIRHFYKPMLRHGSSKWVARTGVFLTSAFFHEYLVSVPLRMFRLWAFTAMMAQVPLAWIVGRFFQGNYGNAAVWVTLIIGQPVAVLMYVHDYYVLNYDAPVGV

[3] = Lipophilicity, log D of the compound by HPLC analysis; assay type: physicochemical
[4] = Biodistribution in mouse blood at 3 mg/kg, po at 25 hrs; assay type: ADME, organism-based; set-up: dose 3 mg/kg, route oral; details: whole blood, read-out: Drug uptake
Method in brief: (§1)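 Mice, single oral dose of 3 mg/kg. Drug concentration (μM) determined in blood and in duodenum, jejunum and ileum segments at 2, 5 and 25 h.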

[5] = Biodistribution in mouse ileum at 3 mg/kg, po at 5 hrs; assay type: ADME, organism-based; set-up: dose 3 mg/kg, route oral; details: read-out: Drug uptake; method in brief: as §1
[6] = Ratio of drug uptake in duodenum to blood of mouse at 3 mg/kg, po at 2 to 25 hrs; assay type: ADME, organism-based; set-up: dose 3 mg/kg, route oral
Method in brief: (§2)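 Mice dosed orally at 3 mg/kg within a repeat lipid tolerance test. Drug levels (μM) measured in blood and in intestinal segments (duodenum, jejunum, ileum) at 2, 5 and 25 h after dosing. Tissue-to-blood ratio taken from the segment and blood concentrations at each time point.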

[7] = Biodistribution in mouse jejunum at 3 mg/kg, po at 25 hrs; assay type: ADME, organism-based; set-up: dose 3 mg/kg, route oral; details: read-out: Drug uptake; method in brief: as §1
[8] = Biodistribution in mouse ileum at 3 mg/kg, po at 2 hrs; assay type: ADME, organism-based; set-up: dose 3 mg/kg, route oral; details: read-out: Drug uptake; method in brief: as §1
[9] = Biodistribution in mouse duodenum at 3 mg/kg, po at 25 hrs; assay type: ADME, organism-based; set-up: dose 3 mg/kg, route oral; details: read-out: Drug uptake; method in brief: as §1
[10] = Biodistribution in mouse blood at 3 mg/kg, po at 2 hrs; assay type: ADME, organism-based; set-up: dose 3 mg/kg, route oral; details: whole blood, read-out: Drug uptake; method in brief: as §1
[11] = Biodistribution in mouse ileum at 3 mg/kg, po at 25 hrs; assay type: ADME, organism-based; set-up: dose 3 mg/kg, route oral; details: read-out: Drug uptake; method in brief: as §1
[12] = Biodistribution in mouse jejunum at 3 mg/kg, po at 2 hrs; assay type: ADME, organism-based; set-up: dose 3 mg/kg, route oral; details: read-out: Drug uptake; method in brief: as §1
[13] = Biodistribution in mouse blood at 3 mg/kg, po at 5 hrs; assay type: ADME, organism-based; set-up: dose 3 mg/kg, route oral; details: whole blood, read-out: Drug uptake; method in brief: as §1
[14] = Ratio of drug uptake in jejunum to blood of mouse at 3 mg/kg, po at 2 to 25 hrs; assay type: ADME, organism-based; set-up: dose 3 mg/kg, route oral; method in brief: as §2
[15] = Biodistribution in mouse duodenum at 3 mg/kg, po at 5 hrs; assay type: ADME, organism-based; set-up: dose 3 mg/kg, route oral; details: read-out: Drug uptake; method in brief: as §1
Mus musculus [16] = test: Reduction in triglyceride excursion in mouse at 3 mg/kg, po by lipid tolerance test; assay type: functional; set-up: scale not given: the % may be the effect or the level left
[17] = Biodistribution in mouse jejunum at 3 mg/kg, po at 5 hrs; assay type: ADME, organism-based; set-up: dose 3 mg/kg, route oral; details: read-out: Drug uptake; method in brief: as §1
[18] = Biodistribution in mouse duodenum at 3 mg/kg, po at 2 hrs; assay type: ADME, organism-based; set-up: dose 3 mg/kg, route oral; details: read-out: Drug uptake; method in brief: as §1
[19] = Ratio of drug uptake in ileum to blood of mouse at 3 mg/kg, po at 2 to 25 hrs; assay type: ADME, organism-based; set-up: dose 3 mg/kg, route oral; method in brief: as §2
[20] = Bioavailability in Sprague-Dawley rat at 1 mg/kg, iv; assay type: ADME, organism-based; details: in vivo
Method in brief: (§3)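 Sprague–Dawley rats; intravenous dose of 1 mg/kg given as a solution in EtOH/PEG400/water (10:50:40).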

[21] = Clearance in Sprague-Dawley rat at 1 mg/kg, iv; assay type: ADME, organism-based; set-up: dose 1 mg/kg, route intravenous; details: in vivo; method in brief: as §3
[22] = Volume of distribution at steady state in Sprague-Dawley rat at 1 mg/kg, iv; assay type: ADME, organism-based; set-up: dose 1 mg/kg, route intravenous; details: in vivo, read-out: Vdss; method in brief: as §3
Rattus norvegicus = test: Dose normalized AUC in Sprague-Dawley rat at 1 mg/kg, iv and 2 mg/kg, po; assay type: ADME, organism-based; details: in vivo
Method in brief: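 Sprague–Dawley rats; 1 mg/kg iv and 2 mg/kg p.o., both as solutions in EtOH/PEG400/water (10:50:40). Plasma AUC measured for the parent and, where applicable, for the epimerized metabolite formed in vivo.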

Mus musculus [23] = test: Reduction in triglyceride excursion in mouse at 10 mg/kg, po measured at 18 hrs by lipid tolerance test; assay type: functional; set-up: scale not given: the % may be the effect or the level left
Method in brief: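 Mouse lipid tolerance test. Oral dose of 10 mg/kg as a suspension in 0.5% methylcellulose; triglyceride reduction read at 18 h.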

[24] = Half life in Sprague-Dawley rat at 1 mg/kg, iv; assay type: ADME, organism-based; set-up: dose 1 mg/kg, route intravenous; details: in vivo; method in brief: as §3

Work on `O=C(O)C[C@H]1CC[C@H](c2ccc(-c3ccc(-c4nc5ccc(C(F)(F)F)cc5[nH]4)cn3)cc2)CC1` yielded an IC50 [1] of 3.5 nM, an IC50 [2] of 2.8 nM and a logD [3] of 1.97.

For `O=C(O)[C@H]1CC[C@@H](Oc2ccc(-c3ccc(-c4nc5ccccc5[nH]4)cn3)cn2)CC1`, the concentration at 25 h [4] was 10 nM, the concentration at 5 h [5] was 1720 nM and the Kp [6] was greater than 30. The IC50 [1] was 4 nM, the concentration at 25 h [7] was 3.06 µM and the concentration at 2 h [8] was 3.89 µM. It also gave an IC50 [2] of 8.1 nM, a concentration at 25 h [9] of 1760 nM and a concentration at 2 h [10] of 114 nM. The concentration at 25 h [11] was 620 nM, the concentration at 2 h [12] was 5.51 µM and the concentration at 5 h [13] was 51 nM. It also gave a Kp [14] greater than 30, a concentration at 5 h [15] of 8.76 µM and an Activity (Mus musculus [16]) of 95%. It also gave a concentration at 5 h [17] of 6.01 µM, a concentration at 2 h [18] of 8.32 µM and a Kp [19] greater than 30.

For `O=C(O)[C@H]1CC[C@@H](Oc2ccc(-c3ccc(-c4nc5ccc(Cl)cc5[nH]4)cn3)cn2)CC1`, the bioavailability [20] was 19%, the clearance [21] was 3 mL/min/kg and the IC50 [1] was 2.1 nM. The Vd [22] was 0.34 L/kg, the IC50 [2] was 3.7 nM and the AUC/dose (Rattus norvegicus) was 2.4 µM·h/mg/kg. It also gave an Activity (Mus musculus [23]) of 144%, a half-life [24] of 222 min and a logD [3] of 1.42.

With `O=C(O)[C@H]1CC[C@H](Oc2ccc(-c3ccc(-c4nc5cc(Cl)ccc5[nH]4)cn3)cn2)CC1` the IC50 [1] was 2 nM, the IC50 [2] was 4.2 nM and the Activity (Mus musculus [23]) was 83%. The logD [3] was 1.43.

`N#Cc1ccc2nc(-c3ccc(-c4ccc(O[C@H]5CC[C@@H](C(=O)O)CC5)nc4)nc3)[nH]c2c1` gave an IC50 [1] of 3.2 nM and an IC50 [2] of 36 nM.

With `COc1ccc2[nH]c(-c3ccc(-c4ccc(O[C@H]5CC[C@@H](C(=O)O)CC5)nc4)nc3)nc2n1` the IC50 [1] was 11 nM.

With `O=C(O)[C@H]1CC[C@H](Oc2ccc(-c3ccc(-c4nc5cc(C(F)(F)F)ccc5[nH]4)cn3)cn2)CC1` the IC50 [1] was 3 nM, the IC50 [2] was 4.4 nM and the Activity (Mus musculus [23]) was 84%. The logD [3] was 1.72.

With `COc1ccc2[nH]c(-c3ccc(-c4ccc(O[C@H]5CC[C@H](C(=O)O)CC5)nc4)nc3)nc2n1` the IC50 [1] was 14 nM.

Work on `CS(=O)(=O)c1ccc2nc(-c3ccc(-c4ccc(O[C@H]5CC[C@H](C(=O)O)CC5)nc4)nc3)[nH]c2c1` yielded an IC50 [1] of 137 nM and an IC50 [2] of 727 nM.

With `O=C(O)[C@H]1CC[C@@H](Oc2ccc(-c3ccc(-c4nc5cc(F)c(F)cc5[nH]4)cn3)cn2)CC1` the IC50 [1] was 1.4 nM, the IC50 [2] was 3.4 nM and the logD [3] was 1.28.

— ChEMBL document CHEMBL2407079, “Potent DGAT1 Inhibitors in the Benzimidazole Class with a Pyridyl-oxy-cyclohexanecarboxylic Acid Moiety” (ACS Med Chem Lett, 2013)
